# Source: ChEMBL document CHEMBL1122479, “Nucleic acid related compounds. 40. Synthesis and biological activities of 5-alkynyluracil nucleosides” (1983)
# What was measured:
# Assay type in all cases: functional
# [1] = system: PRK; assay: Inhibitory activity against incorporation of deoxy-[1',2'-3H]uridine (dUrd) into the DNA of uninfected primary rabbit kidney (PRK) cell cultures; conditions: Oryctolagus cuniculus, read-out: ID50 (the source's name)
# Method in brief: (§1)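 Uninfected primary rabbit kidney cells were used as a cytotoxicity measure. Incorporation of [methyl-3H]dThd or [1',2'-3H]dUrd into cellular DNA was followed with compound present.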
# [2] = system: L1210; assay: Concentration required to reduce leukemia L1210 cell growth […]; conditions: Mus musculus, read-out: ID50 (the source's name)
# [3] = system: PRK; assay: Concentration required to reduce Herpes simplex virus type 2 induced cytopathogenicity in primary rabbit kidney (PRK) cell cultures; conditions: Human alphaherpesvirus 2, PRK; read-out: ID50 (the source's name)
# [4] = system: PRK; assay: Concentration required to reduce Herpes simplex virus type 1 induced cytopathogenicity in primary rabbit kidney (PRK) cell cultures; conditions: Human alphaherpesvirus 1, PRK; read-out: ID50 (the source's name)
# [5] = system: PRK; assay: Concentration required to reduce Vaccinia virus induced cytopathogenicity in primary rabbit kidney (PRK) cell cultures; conditions: Orthopoxvirus vaccinia, read-out: ID50 (the source's name)
# [6] = system: PRK; assay: Inhibitory activity against incorporation of deoxy-[methyl.3H-]-thymidine (dThd) into the DNA of uninfected primary rabbit kidney (PRK) cell cultures; conditions: Oryctolagus cuniculus, read-out: ID50 (the source's name); method in brief: as §1
# [7] = system: L1210; assay: Inhibitory activity against incorporation of deoxy-[methyl.3H-]-thymidine (dThd) into the DNA of murine leukemia L1210 cell cultures; conditions: Mus musculus, read-out: ID50 (the source's name)
SMILES,IC50 [1] [µg/mL],IC50 [2] [µg/mL],IC50 [3] [µg/mL],IC50 [4] [µg/mL],IC50 [5] [µg/mL],IC50 [6] [µg/mL],IC50 [7] [µg/mL]
O=c1[nH]c(=O)n([C@H]2C[C@H](O)[C@@H](CO)O2)cc1C#CCCCO,> 156,280,> 400,> 400,125,> 200,
O=c1[nH]c(=O)n([C@H]2C[C@H](O)[C@@H](CO)O2)cc1C#CCCO,13,> 1000,47,18,10,73,
O=c1[nH]c(=O)n([C@H]2C[C@H](O)[C@@H](CO)O2)cc1I [IDOXURIDINE],0.12,61,0.3,0.15,0.2,1.5,
CCC#Cc1cn(C2O[C@H](CO)[C@@H](O)[C@@H]2O)c(=O)[nH]c1=O (some centres not stated),215,> 1000,> 400,200,> 400,120,> 1000
C#Cc1cn([C@H]2C[C@H](O)[C@@H](CO)O2)c(=O)[nH]c1=O,0.05,0.09,1,0.5,0.1,3,
CCCC/C=C\c1cn([C@H]2C[C@H](O)[C@@H](CO)O2)c(=O)[nH]c1=O,34,361,> 200,> 400,> 400,5,39
CCCCCC#Cc1cn([C@H]2C[C@H](O)[C@@H](CO)O2)c(=O)[nH]c1=O,33,219,> 400,> 400,70,9,45
O=c1[nH]c(=O)n([C@H]2C[C@H](O)[C@@H](CO)O2)cc1/C=C/Br [BRIVUDINE],25,0.001,2.5,0.007,5,90,
CC#Cc1cn(C2O[C@H](CO)[C@@H](O)[C@@H]2O)c(=O)[nH]c1=O (some centres not stated),> 100,36,50,20,200,92,> 1000
CC(C)(C)C#Cc1cn(C2O[C@H](CO)[C@@H](O)[C@H]2O)c(=O)[nH]c1=O (some centres not stated),> 400,,> 400,> 400,> 400,> 400,> 1000
CCCCC#Cc1cn([C@H]2C[C@H](O)[C@@H](CO)O2)c(=O)[nH]c1=O,59,1000,350,108,45,45,47
O=c1[nH]c(=O)n([C@H]2C[C@H](O)[C@@H](CO)O2)cc1C#CCO,8,> 1000,37,36,10,68,
COCC#Cc1cn([C@H]2C[C@H](O)[C@@H](CO)O2)c(=O)[nH]c1=O,2,254,2,1,2,16,
CCCC#Cc1cn([C@H]2C[C@H](O)[C@@H](CO)O2)c(=O)[nH]c1=O,3,> 1000,90,4,7,9,
CCCCCCc1cn([C@H]2C[C@H](O)[C@@H](CO)O2)c(=O)[nH]c1=O,52,301,350,400,300,7,
CCC#Cc1cn([C@H]2C[C@H](O)[C@@H](CO)O2)c(=O)[nH]c1=O,2,> 1000,32,4,7,13,
Cc1ccc(S(=O)(=O)OCCC#Cc2cn([C@H]3C[C@H](O)[C@@H](CO)O3)c(=O)[nH]c2=O)cc1,44,> 200,63,33,10,13,112
CC(C)(C)C#Cc1cn([C@H]2C[C@H](O)[C@@H](CO)O2)c(=O)[nH]c1=O,2,287,19,4,7,6,
O=c1[nH]c(=O)n([C@H]2C[C@H](O)[C@@H](CO)O2)cc1C#Cc1ccccc1,77,494,> 400,> 400,> 400,23,120
CC#Cc1cn([C@H]2C[C@H](O)[C@@H](CO)O2)c(=O)[nH]c1=O,0.7,164,0.7,0.3,0.4,3,
